Assay results reported in paper PMC7616001 (Journal of medicinal chemistry, 2022).
Read-outs that look alike come from different tables or passages of the source.

Tests used:
HeLa [1] = details: read-out: IC50 HeLa; 72 h continuous exposure, MTT assay; cited from earlier work
ROS level in HeLa cells = assay: H2DCF-DA intracellular ROS assay; format: cell-based, human; details: 10 μM, 1-8 h
Summary of the method: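 HeLa plated at 10 × 10^3 per well, grown overnight, then exposed to 10 μM test compound for 1, 2, 4 or 8 h. Washed with PBS and loaded with 10 μM H2DCF‑DA for 30 min. Washed again, phenol red‑free DMEM added, fluorescence read immediately. Three biological replicates.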

Cyclic voltammetry = format: physicochemical; details: acetonitrile, 0.1 M NEt4BF4
A2780 [2] = details: cited from earlier work
[3] = cited from earlier work
HeLa cells [4] = assay: Intracellular distribution between nucleus and cytoplasm, ICP-MS; format: cell-based, human; details: 10 μM, 24 h exposure
Summary of the method: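 5 × 10^6 HeLa per 100 mm plate, grown overnight. Exposed 24 h to 10 μM test compound, with 10 μM cisplatin as comparator. PBS‑washed, trypsinised, counted. Nuclear and cytoplasmic fractions isolated with a commercial kit. Protein measured by BCA assay, metal by ICP‑MS. Three experiments of ≥3 replicates.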

[5] = test system: PARP, p53, cleaved caspase 3 in HeLa cells; assay: Western blot of apoptosis-related marker proteins; format: cell-based, human; details: 24 h, cisplatin 10 μM, 1 at 1/4 × IC50 to IC50
Summary of the method: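 ~2 million HeLa per 60 mm dish, grown to 80–90% confluency, treated 24 h at 10, 20 or 40 μM. Lysed in RIPA buffer with protease inhibitors. Membranes blocked with 2% skim milk in 0.1% Tween 20 for 30 min. Primary antibody 1:1000 overnight at 4 °C; HRP secondary antibody.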

A2780cis [6] = assay: MTT assay, 72 h continuous exposure, cisplatin-resistant A2780Cis cells; format: cell-based, human; details: read-out: IC50 A2780cis; 72 h continuous exposure, MTT assay
Summary of the method: (§1)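 Ovarian lines grown in RPMI with 10% FBS and 1% penicillin/streptomycin; A2780Cis kept on 2 μM cisplatin 3 days each week. HeLa grown in DMEM with the same supplements. 3 × 10^3 cells/well, overnight, then serial dilutions of DMSO stocks (final DMSO ≤0.1%); cisplatin stock in PBS. 72 h continuous exposure, MTT 0.5 mg/mL 3 h, formazan in DMSO, A570 normalised to untreated. IC50 from curves; ≥3 independent experiments.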

A2780cis [7] = details: A2780Cis versus wild-type A2780; cited from earlier work
HeLa cells [8] = assay: Annexin-V/PI dual staining flow cytometry; format: cell-based, human; details: 10 μM (0.7 × IC50/24h)
HeLa [9] = assay: MTT assay, 72 h continuous exposure, HeLa cells; format: cell-based, human; details: read-out: IC50 HeLa; 72 h continuous exposure, MTT assay
Summary of the method: as §1

A2780 [10] = assay: MTT assay, 72 h continuous exposure, A2780 cells; format: cell-based, human; details: read-out: IC50 A2780; 72 h continuous exposure, MTT assay
Summary of the method: as §1

[11] = test system: MEF-Bax/Bak^+/+ and MEF-Bax/Bak^−/− cell lines; assay: Cytotoxicity in MEF-Bax/Bak+/+ versus MEF-Bax/Bak−/− cells; format: cell-based, murine
HeLa [12] = assay: 72 h crystal violet; format: cell-based, human; details: HeLa and A2780, 72 h
Summary of the method: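 Seeding and dosing as for MTT: 3 × 10^3 cells/well, overnight, final DMSO ≤0.1%, 72 h exposure. Wells washed with PBS and fixed in 4% paraformaldehyde for 15 min. Crystal violet stained, dried, dissolved in 96% ethanol and A570 read. IC50 derived from dose–response curves.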

[13] = read-out: IC50 in A2780 cells, reported antitumor activities

Molecule: O=C(CC(=O)C(F)(F)F)[c-]1cccc1.[Fe+2].c1cc[cH-]c1 [Compound L1, 4,4,4-trifluoro-1-ferrocenylbutane-1,3-dione]
- IC50 (HeLa [1]): 23 µM
- intracellular ROS level (H2DCF-DA) (ROS level in HeLa cells): unable to elevate the level of intracellular ROS
- oxidation potential (vs Fc^+/0) (Cyclic voltammetry): 287 mV
- IC50 (A2780 [2]; read-out: IC50 A2780, 72 h, MTT assay): 11.4 ± 2 µM
- pKa [3]: 6.5

Molecule: N.N.[Cl][Pt][Cl] [cisplatin, reference compound]
- metal content in nuclear fraction relative to cytoplasmic fraction (HeLa cells [4]): equally distributed between the cytoplasm and nucleus
- apoptosis markers (PARP cleavage, p53, cleaved caspase 3) [5]: cleavage of PARP and sharp upregulation of P53 and cleaved caspase 3
- IC50 (A2780cis [6]): 6.7 ± 0.1 µM
- resistance factor, RF (A2780cis [7]): 9.7
- AV^+/PI^− cells (early apoptosis) (HeLa cells [8]): 13.4%
- IC50 (HeLa [9]): 3000 ± 100 nM
- IC50 (A2780 [10]): 800 ± 100 nM
- IC50 in MEF-Bax/Bak^−/− compared to MEF-Bax/Bak^+/+ cells [11]: 2.5 fold
- IC50 from CV assay compared to IC50 from MTT assay (HeLa [12]): comparable

Molecule: O=C1[O][Pt]2([NH][C@@H]3CCCC[C@H]3[NH]2)[O]C1=O [oxaliplatin, reference compound]
- IC50 (HeLa [9]): 2100 ± 300 nM

Molecule: [Ru(η^6-arene)(PTA)-(4,4,4-trifluoro-1-(4-chlorophenyl)-1,3-butanedionato)]
- IC50 (A2780 [2]; [13]): 34.8 µM

Molecule: [Ru(η^6-arene)Cl(curcuminato)]
- IC50 (A2780 [2]; [13]): 23.4 µM
